Measured values taken from ChEMBL document CHEMBL4613238, “Synthesis and biological activity of thieno[3,2-d]pyrimidines as potent JAK3 inhibitors for the treatment of idiopathic pulmonary fibrosis” (Bioorg Med Chem, 2020).
Calls of active or inactive are those of the source. The calls are words filed in the database; no cut-off is given here.

Experiments:
[1] = target: Tyrosine-protein kinase BTK (Homo sapiens, UniProt Q06187); test: Inhibition of BTK (unknown origin) by ADP-Glo kinase assay
Outline: (§1)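 ADP-Glo luminescent assay run at compound concentrations of 0.1, 1, 10, 100 and 1000 nM. The kinase reaction ran in 1× kinase buffer for 60 min at room temperature. ADP-Glo reagent was then added to stop the reaction and deplete ATP (40 min, RT), followed by detection reagent (30 min, RT) and a luminescence read. IC50s came from curve fitting; means of three experiments.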

[2] = target: T1, Tyrosine-protein kinase JAK3 (Homo sapiens, UniProt P52333); test: Inhibition of recombinant human N-terminal GST-tagged JAK3 (781 to end residues) expressed in baculovirus infected Sf9 cells using poly (Glu,Tyr) 4:1 as substrate incubated for 60 mins in presence of ATP by ADP-Glo kinase assay; outline: as §1
T1 sequence (P52333 whole entry): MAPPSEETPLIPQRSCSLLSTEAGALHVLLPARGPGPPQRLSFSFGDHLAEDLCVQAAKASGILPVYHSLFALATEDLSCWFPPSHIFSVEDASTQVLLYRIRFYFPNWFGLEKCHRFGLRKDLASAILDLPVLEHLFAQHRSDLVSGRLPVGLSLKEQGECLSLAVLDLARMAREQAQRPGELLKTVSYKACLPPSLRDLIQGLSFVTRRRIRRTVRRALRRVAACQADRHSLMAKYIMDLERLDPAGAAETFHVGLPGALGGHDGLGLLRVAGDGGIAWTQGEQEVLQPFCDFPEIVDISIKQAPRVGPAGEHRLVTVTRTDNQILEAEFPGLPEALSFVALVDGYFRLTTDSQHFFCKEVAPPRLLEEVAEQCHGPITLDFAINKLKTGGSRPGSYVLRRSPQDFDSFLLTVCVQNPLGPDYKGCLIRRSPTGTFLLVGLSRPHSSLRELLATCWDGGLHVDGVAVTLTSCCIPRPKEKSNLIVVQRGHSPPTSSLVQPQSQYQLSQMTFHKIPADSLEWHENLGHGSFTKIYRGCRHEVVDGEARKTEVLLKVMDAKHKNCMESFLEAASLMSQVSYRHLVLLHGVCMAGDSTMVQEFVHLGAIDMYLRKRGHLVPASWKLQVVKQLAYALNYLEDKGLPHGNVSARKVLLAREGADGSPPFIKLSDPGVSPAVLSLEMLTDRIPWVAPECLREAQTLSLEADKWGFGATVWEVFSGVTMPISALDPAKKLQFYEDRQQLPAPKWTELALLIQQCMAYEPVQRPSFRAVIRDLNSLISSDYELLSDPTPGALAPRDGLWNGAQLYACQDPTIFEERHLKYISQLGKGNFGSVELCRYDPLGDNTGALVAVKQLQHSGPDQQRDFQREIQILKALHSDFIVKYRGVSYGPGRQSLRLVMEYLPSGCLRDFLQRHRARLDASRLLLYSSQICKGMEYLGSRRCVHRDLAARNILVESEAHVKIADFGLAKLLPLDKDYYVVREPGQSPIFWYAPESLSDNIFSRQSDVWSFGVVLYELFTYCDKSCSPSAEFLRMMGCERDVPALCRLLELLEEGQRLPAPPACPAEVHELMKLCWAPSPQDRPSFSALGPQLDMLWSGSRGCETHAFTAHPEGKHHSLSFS

[3] = Cytotoxicity against human NHBE cells assessed as reduction in cell viability by CCK8 assay; assay type: cell-based
Outline: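 Human bronchial epithelial (HBE) cells were tested for growth inhibition by CCK-8 assay. IC50 values are means of three separate experiments.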

Mus musculus [4] = test: Antifibrotic activity against bleomycin-induced pulmonary fibrosis C57BL/6J mouse model assessed as reduction in alveolar septal swelling at 30 to 60 mg/kg, po administered via gavage qd for 14 days at 3 days post bleomycin challenge by hematoxylin and eosin staining based light microscopic analysis; assay type: functional, organism-based
Outline: (§2)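 Intratracheal bleomycin (33 μg) was given to female C57BL/6J mice. Oral gavage started 3 days later and continued once daily for 14 days, with 1.4% DMSO saline as vehicle; n=8. Lungs were formalin-fixed for 24 h and paraffin-embedded. 5 μm sections were H&E-stained and examined by light microscopy at 200×.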

Mus musculus [5] = test: Antifibrotic activity against bleomycin-induced pulmonary fibrosis C57BL/6J mouse model assessed as reduction in oxidative stress by measuring reduction in MDA level in plasma at 60 mg/kg, po administered via gavage qd for 14 days at 3 days post bleomycin challenge; assay type: functional, organism-based
Outline: (§3)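 After 33 μg intratracheal bleomycin, female C57BL/6J mice were gavaged once daily for 14 days from day 3 (vehicle saline, 1.4% DMSO; n=8). MDA was measured in heparinized plasma with a kit by absorbance at 532 nm; mean ± SEM.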

Mus musculus [6] = test: Antifibrotic activity against bleomycin-induced pulmonary fibrosis C57BL/6J mouse model assessed as reduction in collagen deposition in lungs at 60 mg/kg, po administered via gavage qd for 14 days at 3 days post bleomycin challenge by Masson's Trichrome staining analysis; assay type: functional, organism-based
Outline: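 Female C57BL/6J mice received 33 μg intratracheal bleomycin, then once-daily gavage for 14 days from day 3 (1.4% DMSO saline vehicle; n=8). Lungs were fixed in formalin for 24 h and paraffin-embedded. 5 μm sections were stained with Masson's trichrome and viewed by light microscopy at 200×.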

Mus musculus [7] = test: Antifibrotic activity against bleomycin-induced pulmonary fibrosis C57BL/6J mouse model assessed as reduction in IL6 expression in plasma at 30 to 60 mg/kg, po administered via gavage qd for 14 days at 3 days post bleomycin challenge by FACSCalibur flow cytometry; assay type: functional, organism-based
Outline: (§4)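 Female C57BL/6J mice (5‒6 weeks, 20‒25 g) were given 33 μg bleomycin intratracheally in saline under isoflurane. From day 3 they received oral gavage once daily for 14 days, with saline containing 1.4% DMSO as vehicle; n=8 per group. Vena cava blood was heparinized and spun at 3000 rpm for 10 min, and plasma was stored at −20 °C. IL-6, IL-17A and TNF-α were measured by flow cytometry; mean ± SEM.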

Mus musculus [8] = test: Antifibrotic activity against bleomycin-induced pulmonary fibrosis C57BL/6J mouse model assessed as reduction in air-sacculitis at 30 to 60 mg/kg, po administered via gavage qd for 14 days at 3 days post bleomycin challenge by hematoxylin and eosin staining based light microscopic analysis; assay type: functional, organism-based; outline: as §2
Mus musculus [9] = test: Antifibrotic activity against bleomycin-induced pulmonary fibrosis C57BL/6J mouse model assessed as reduction in TNF-alpha expression in plasma at 30 to 60 mg/kg, po administered via gavage qd for 14 days at 3 days post bleomycin challenge by FACSCalibur flow cytometry; assay type: functional, organism-based; outline: as §4
Mus musculus [10] = test: Antifibrotic activity against bleomycin-induced pulmonary fibrosis C57BL/6J mouse model assessed as reduction in IL17A expression in plasma at 30 to 60 mg/kg, po administered via gavage qd for 14 days at 3 days post bleomycin challenge by FACSCalibur flow cytometry; assay type: functional, organism-based; outline: as §4
Mus musculus [11] = test: Antifibrotic activity against bleomycin-induced pulmonary fibrosis C57BL/6J mouse model assessed as reduction in collagen deposition by measuring hydroxyproline content in lungs at 60 mg/kg, po administered via gavage qd for 14 days at 3 days post bleomycin challenge by hydroxyproline assay; assay type: functional, organism-based
Outline: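 Bleomycin model in female C57BL/6J mice: 33 μg intratracheal, then daily oral dosing for 14 days beginning on day 3, vehicle saline with 1.4% DMSO, n=8. Lungs were perfused with saline and lavaged with PBS/1 mM EDTA. The left lobe was assayed for hydroxyproline with a kit by absorbance at 550 nm; mean ± SEM.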

Mus musculus [12] = test: Antifibrotic activity against po dosed bleomycin-induced pulmonary fibrosis C57BL/6J mouse model assessed as reduction in alveolar septal swelling administered via gavage qd for 14 days at 3 days post bleomycin challenge by hematoxylin and eosin staining based light microscopic analysis; assay type: functional, organism-based; outline: as §2
Mus musculus [13] = test: Antifibrotic activity against bleomycin-induced pulmonary fibrosis C57BL/6J mouse model assessed as reduction in lung coefficient at 30 to 60 mg/kg, po administered via gavage qd for 14 days at 3 days post bleomycin challenge; assay type: functional, organism-based
Outline: (§5)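 Bleomycin was given intratracheally (33 μg) to female C57BL/6J mice, 5‒6 weeks old. Daily oral gavage followed for 14 days from day 3, with 1.4% DMSO saline vehicle; n=8 per group. Fresh lungs were weighed and lung index was calculated as lung weight/body weight × 100.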

Mus musculus [14] = test: Antifibrotic activity against bleomycin-induced pulmonary fibrosis C57BL/6J mouse model assessed as reduction in alveolar septal swelling at 120 mg/kg, po administered via gavage qd for 14 days at 3 days post bleomycin challenge by hematoxylin and eosin staining based light microscopic analysis; assay type: functional, organism-based; outline: as §2
Mus musculus [15] = test: Antifibrotic activity against bleomycin-induced pulmonary fibrosis C57BL/6J mouse model assessed as reduction in IL6 expression in plasma at 120 mg/kg, po administered via gavage qd for 14 days at 3 days post bleomycin challenge by FACSCalibur flow cytometry; assay type: functional, organism-based; outline: as §4
Mus musculus [16] = test: Antifibrotic activity against bleomycin-induced pulmonary fibrosis C57BL/6J mouse model assessed as reduction in lung coefficient at 120 mg/kg, po administered via gavage qd for 14 days at 3 days post bleomycin challenge; assay type: functional, organism-based; outline: as §5
Mus musculus [17] = test: Antifibrotic activity against bleomycin-induced pulmonary fibrosis C57BL/6J mouse model assessed as reduction in IL17A expression in plasma at 120 mg/kg, po administered via gavage qd for 14 days at 3 days post bleomycin challenge by FACSCalibur flow cytometry; assay type: functional, organism-based; outline: as §4
Mus musculus [18] = test: Antifibrotic activity against bleomycin-induced pulmonary fibrosis C57BL/6J mouse model assessed as reduction in oxidative stress by measuring reduction in MDA level in plasma at 120 mg/kg, po administered via gavage qd for 14 days at 3 days post bleomycin challenge; assay type: functional, organism-based; outline: as §3
Mus musculus [19] = test: Antifibrotic activity against bleomycin-induced pulmonary fibrosis C57BL/6J mouse model assessed as reduction in TNF-alpha expression in plasma at 120 mg/kg, po administered via gavage qd for 14 days at 3 days post bleomycin challenge by FACSCalibur flow cytometry; assay type: functional, organism-based; outline: as §4
Mus musculus [20] = test: Antifibrotic activity against bleomycin-induced pulmonary fibrosis C57BL/6J mouse model assessed as reduction in alveolar septal swelling at 60 mg/kg, po administered via gavage qd for 14 days at 3 days post bleomycin challenge by hematoxylin and eosin staining based light microscopic analysis; assay type: functional, organism-based; outline: as §2

Tyrosine-protein kinase BTK, sequence (Q06187 whole entry): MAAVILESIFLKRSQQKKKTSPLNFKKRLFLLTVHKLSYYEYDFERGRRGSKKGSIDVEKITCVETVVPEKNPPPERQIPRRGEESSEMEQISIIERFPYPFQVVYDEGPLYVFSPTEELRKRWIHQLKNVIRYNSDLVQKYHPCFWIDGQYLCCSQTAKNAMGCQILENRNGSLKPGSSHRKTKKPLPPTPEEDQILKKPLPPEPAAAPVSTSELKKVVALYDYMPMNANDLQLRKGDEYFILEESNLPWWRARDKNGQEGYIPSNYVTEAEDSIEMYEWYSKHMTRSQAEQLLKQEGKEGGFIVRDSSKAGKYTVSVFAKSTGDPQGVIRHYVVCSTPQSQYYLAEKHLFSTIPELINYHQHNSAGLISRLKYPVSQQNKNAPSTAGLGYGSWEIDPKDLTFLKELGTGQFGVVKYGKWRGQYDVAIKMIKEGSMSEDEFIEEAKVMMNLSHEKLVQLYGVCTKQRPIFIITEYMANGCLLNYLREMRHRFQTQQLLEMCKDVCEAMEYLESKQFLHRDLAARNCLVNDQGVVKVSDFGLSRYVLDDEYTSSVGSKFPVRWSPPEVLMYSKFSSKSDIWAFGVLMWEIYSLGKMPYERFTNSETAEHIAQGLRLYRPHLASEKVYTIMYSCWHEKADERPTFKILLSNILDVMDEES

Compound | IC50 [1] [nM] | IC50 [2] [nM] | IC50 [3] [nM] | Activity (Mus musculus [5]) | Activity (Mus musculus [7]) | Activity (Mus musculus [9]) | Activity (Mus musculus [10]) | Activity (Mus musculus [11]) | Activity (Mus musculus [13]) | other results
C=CC(=O)Nc1cccc(Oc2nc(Nc3ccc(CN4CCOCC4)cc3)nc3ccsc23)c1 | > 100 | 85.3 | 12800 | – | – | – | – | – | – | –
C=CC(=O)Nc1cccc(Oc2nc(Nc3ccc(OCCCN4CCOCC4)c(Cl)c3)nc3ccsc23)c1 | ≥ 62.4 | 1.38 | 39000 | Active | Active | Active | Active | Active | Active | Activity (Mus musculus [4]): Active; Activity (Mus musculus [6]): Active; Activity (Mus musculus [8]): Active; Activity (Mus musculus [12]): Dose-dependent effect
C=CC(=O)Nc1cccc(Oc2nc(Nc3ccc(OCCCN4CCOCC4)cc3)nc3ccsc23)c1 | > 100 | 89.2 | > 40000 | – | – | – | – | – | – | –
Cc1ccc(=O)n(-c2ccccc2)c1 | – | – | – | – | – | – | – | – | – | Activity (Mus musculus [14]): Active; Activity (Mus musculus [15]): Active; Activity (Mus musculus [16]): Active; Activity (Mus musculus [17]): Active; Activity (Mus musculus [18]): Active; Activity (Mus musculus [19]): Active
C=CC(=O)Nc1cccc(Oc2nc(Nc3ccc(OCCN4CCOCC4)cc3)nc3ccsc23)c1 | > 100 | 90.8 | 23300 | – | – | – | – | – | – | –
COC(=O)c1ccc2c(c1)NC(=O)/C2=C(\Nc1ccc(N(C)C(=O)CN2CCN(C)CC2)cc1)c1ccccc1 | – | – | – | Active | Active | Active | Active | Active | Active | Activity (Mus musculus [20]): Active
